Measured values reported in paper PMC3480690 (The Open Medicinal Chemistry Journal, 2012).

Test system: MCF-7 cells
Assay: MTT assay, cytotoxicity on MCF-7 cells
Type: cell-based
Conditions: Homo sapiens, MCF7, 24 h, read-out: MTT assay IC50
In short: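 Human breast cancer MCF-7 cells grown in DMEM with 10% FBS, penicillin and streptomycin at 37°C, 5% CO2. 10000 cells per well were seeded, cultured overnight, then exposed to test compound (1-200 µM) for 24 h. MTT at 0.5 mg/ml final was added for 3 h at 37°C. Formazan was dissolved in DMSO and read at 545 nm (630 nm reference). IC50 was taken from concentration-growth inhibition curves.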

## Cc1ccc(-c2cc(C(F)(F)F)nn2-c2ccc(S(N)(=O)=O)cc2)cc1 [Celecoxib]
  IC50: 87.7 µM
